Measured values from the RNAGym collection of RNA variant scans (doi:10.1126/science.aae0568).
This sample holds only a part of the variants without activity.

B1: tRNA (parent)
chain: GUUCCGUUGGCGUAAUGGUAACGCGUCUCCCUCCUAAGGAGAAGACUGCGGGUUCGAGUCCCGUACGGAACG

Variants of: B1
Test: yeast fitness relative to wild type (ratio to wild type); higher = fitter; tRNA-Arg(CCU), competitive growth, 37 C, YPD
Summary of the method: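 The tRNA-Arg(CCU) gene variants were made by chemical synthesis with a 3% per-site mutation rate at 69 sites and inserted at the native genomic locus of Saccharomyces cerevisiae. After pooling, the strains were competed in YPD at 37°C for 24 hours in six parallel replicates. Gene amplicons from the start population and each end population were read by 100-nucleotide paired-end sequencing, and Darwinian fitness relative to wild type was taken from genotype frequency changes. Genotypes needed ≥ 100 starting reads, and estimates < 0.5 were set to 0.5.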

Variant | yeast fitness
U19A A43G | 0.867
C5A A14C G23A C24G A36U G63A G68A | 0.579
U26C G41C C46A | 0.627
G17C U19C A65G | 0.573
U16A C55A G68A | ≤ 0.5
U3G C4G C49G | 0.826
G25A A42U | 0.813
A21U C30U U32A | ≤ 0.5
C11A U28G C33A A45G A65U | ≤ 0.5
C30G A36G U53A G68A | ≤ 0.5
G38A G48A C49G | 0.525
A14C A20C U32C | ≤ 0.5
C31G G51A U59A | ≤ 0.5
C11U C29G A37C A42U | ≤ 0.5
C11U U54C | 0.844
C5U U19G | 1
G23A C49A U59C C62U A65U | ≤ 0.5
C29G U35G C60G | ≤ 0.5
U32A C61G A70U | ≤ 0.5
C62G A65C | 0.6
U8C C30U A57G | 0.533
U7A C22G A57G | ≤ 0.5
G10A A21G C24A C66U | ≤ 0.5
U8C G56A A69C | 0.836

Variant | yeast fitness
G18A C24U G48C U53G | 0.583
U7A G44C A45U | 0.503
A15G C55U G56A | 0.58
A15C U47G G52A G68A | ≤ 0.5
G12C G39A G68C | ≤ 0.5
G41C A45U | 0.778
C4G U7G C60A C62U G68C | ≤ 0.5
U13G G58C | 0.969
C4A C5A A43G | 0.529
G6A A45U A57C | ≤ 0.5
U8C G12A A21U A70U | ≤ 0.5
C5U U8A A69C | ≤ 0.5
A36G G44A C46U | 0.992
G18A C27U U28C C31A C55G | ≤ 0.5
G52C A70U | 0.804
G6A C30U U35A A37G G38C U47A | ≤ 0.5
A20C G44C | 0.688
U3A C4G C60G G67A | ≤ 0.5
C5U G18C C22A U54A A65G | ≤ 0.5
U16G A20C A21G C30U | 0.579
U13A U47C | 0.774
G23C C33G A42U G56U C62U | ≤ 0.5
C4A A21U C27A G41C | ≤ 0.5
A15G C27U C62G | 0.627

Variant | yeast fitness
C24U A45U G58A A65G | 0.794
U3A A36G C66U | 0.666
U3C A21G U32C A43U | 0.722
A15U G17C A37U | ≤ 0.5
G25C C33U G50C | ≤ 0.5
U3C A40G C62U A65U | ≤ 0.5
U35C A70U | 0.812
C30A A43G A69U | 0.618
U19C A65G G68U | 0.583
U2A C33A C55G A69C | ≤ 0.5
A20U G51A | 0.811
A20U A57G | 0.752
C46A C61G | 0.637
C4A A21U U47G | 0.535
C24U U26A U28G U54G | 0.545
G18A C30A C34G | ≤ 0.5
C31U G38C G51A G56A | 0.543
U7C A14G G25A A43G A69C | ≤ 0.5
G41A U59A A65C G67U | ≤ 0.5
A15C G52A | 0.712
G12C C61G C62U | 0.605
G6A A14U G23U | ≤ 0.5
A21U C49A | ≤ 0.5
C46A C49U G63C | 0.694

Variant | yeast fitness
C5U U13A C22U C30A A37G G41C C46G | ≤ 0.5
G51A C61G | 0.588
G39A C55A | 0.696
A21U C22G C33U | 0.572
G10C A40U | 0.635
C5U C22G C29G | 0.602
A45C G48A C55A | 0.544
A15G C46U C61G | 0.581
C24U C27A U53A C66U | ≤ 0.5
G10A U19A G44C C49U G67C | ≤ 0.5
G12A G18C C27U C55A | ≤ 0.5
A42G A43C A70U | 0.745
U13A C29G G48C | ≤ 0.5
C22U U32G C34U A40G C49U C66U | 0.552
C11U C31G A57U G67U | ≤ 0.5
G6A C61G A70C | 0.522
U26C A43U | 0.884
G17C G18C C22A C60A | 0.529
A15C C24G A45G G52A C60A | ≤ 0.5
G12C G17A C46G | 0.584
A14G A70G | 0.861
G23C A69U | 0.737
A42U C62U A70C | 0.594
C4G U8C G17A C27G A36U C62G | 0.607

Variant | yeast fitness
A45G C60A | 0.632
C11G U16A A20G C30A | ≤ 0.5
A20G C29G A37G G67C | ≤ 0.5
U3C U16G U19A A43C A57U | ≤ 0.5
U28G G38A A57C | ≤ 0.5
G18C G23A G25C A37G A43C C55G G68A | 0.551
C34A C60G | 0.664
G12A C46U G51C A70U | 0.534
U13A A37U G68A | 0.637
A21G A40G A70U | 0.609
G10A A21G C22U C55U | ≤ 0.5
C27U C46G A65G | 0.725
G6A C24U C61G C66U A70G | ≤ 0.5
U7A A21C U54C C61G | ≤ 0.5
C31A A65G | 0.732
C11G A14C C30G A45G A57G | ≤ 0.5
G12A G18A C27U C46U G48A | ≤ 0.5
U2G C11A C24A U26A G44C A70G | ≤ 0.5
A36U C49G | 0.607
C4G A15C U28C C55G A57U | ≤ 0.5
C5U G38C C46U C60U | ≤ 0.5
A40U G68C | 0.741
G12A A45C | 0.834
C22G C24U C29U C30G G63C | ≤ 0.5

Variant | yeast fitness
C22G U32G G48A G52A | ≤ 0.5
C5A C11U | 0.856
G12C A14C C24U A45U G58A A65G | ≤ 0.5
U2G C27G A65U | ≤ 0.5
G23C A37U U47C C60G C66U | ≤ 0.5
U8A G44C | 0.788
C34G A43U C49A | 0.737
U7C U32G C49U | ≤ 0.5
A20C C29U U54C | ≤ 0.5
A40U A43G | 0.788
C5G A14G C33A G56A U59C C61A | ≤ 0.5
C4U U16C A42G | 0.72
A15U C24A G25A U47C G52C C62U C66A A70C | ≤ 0.5
C4A U16A A43C | ≤ 0.5
A21G U35C | 0.728
C5A G25C A57C G67A A69U | 0.525
A15G A20G A40U | 0.808
C11U U13C A42U C55A G56A | 0.762
C22G G63A | 0.891
G6A A21G G58C U59C | 0.661
A20C A69G | 1.01
U2C G23C C27G A45G G52A C66A | 0.534
C5U G9A A21G U53A | ≤ 0.5
U7C A14C G51A | ≤ 0.5

Variant | yeast fitness
U32C C55U G67A | ≤ 0.5
C5G C27U G63A | ≤ 0.5
U7A A21G C30G A36G | ≤ 0.5
G23A U47C | 0.781
C27U C62A | 0.764
G18A C22G C24G G50A A69C | ≤ 0.5
C5G C46U G68C | 0.596
U7C C61G C62U | ≤ 0.5
G6A U16G A21G | 0.544
C5U U19C A69G | 0.706
U2A C24G A42U | 0.812
G10C C22U C33U U35C | ≤ 0.5
U47C A57U A65U | 0.567
A20C A37C A43G | 0.57
U3A G12A U19A | 0.763
U32C U53A | 0.691
G6A G39C G44C C46U | ≤ 0.5
C4U C31U A37U | 0.617
C4U C30A U64C | 0.92
A14U G63C | ≤ 0.5
G48C C55G | 0.78
C4U A15G C22U A69U | ≤ 0.5
U13C A21G C31G | 0.754
